Published values from different studies.
Each line is one published result; the experiments were not run side by side.
Target: cGMP-dependent protein kinase 2 (PRKG2, Homo sapiens, UniProt Q13237)
Residues used in one study (Q13237 1-762): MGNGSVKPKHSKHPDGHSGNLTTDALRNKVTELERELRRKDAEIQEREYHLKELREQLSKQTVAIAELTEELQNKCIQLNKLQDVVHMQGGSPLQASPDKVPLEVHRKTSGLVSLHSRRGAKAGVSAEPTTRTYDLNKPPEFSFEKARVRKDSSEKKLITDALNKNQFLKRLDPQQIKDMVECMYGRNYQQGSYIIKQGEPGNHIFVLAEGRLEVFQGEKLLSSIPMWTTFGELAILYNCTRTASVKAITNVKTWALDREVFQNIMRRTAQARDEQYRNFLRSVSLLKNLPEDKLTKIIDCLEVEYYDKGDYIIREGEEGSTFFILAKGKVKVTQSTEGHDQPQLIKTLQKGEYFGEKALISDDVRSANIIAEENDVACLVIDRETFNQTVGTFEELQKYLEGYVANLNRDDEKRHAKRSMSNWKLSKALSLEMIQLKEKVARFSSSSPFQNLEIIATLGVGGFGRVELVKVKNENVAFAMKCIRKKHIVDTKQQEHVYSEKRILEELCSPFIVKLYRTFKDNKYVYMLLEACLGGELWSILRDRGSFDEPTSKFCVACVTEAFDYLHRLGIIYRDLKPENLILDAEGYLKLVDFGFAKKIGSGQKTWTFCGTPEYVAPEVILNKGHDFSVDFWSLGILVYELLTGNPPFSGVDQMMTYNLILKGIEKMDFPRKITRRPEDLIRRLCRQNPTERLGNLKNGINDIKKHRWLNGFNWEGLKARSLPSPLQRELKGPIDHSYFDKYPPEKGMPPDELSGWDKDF

The remaining binding of O=C(NCC1CCOCC1)c1n[nH]cc1NC(=O)c1c(F)cccc1F is reported as 88% (binding; competition with immobilised ligand; 1 µM).
For Cc1cnn2ncc(-c3ccnc(N(C)C)n3)c2c1, the remaining binding was 98% (binding; 1 µM).
FC(F)(F)Oc1cccc(-c2cnc3ccc(-c4ccncc4)nn23)c1 has a remaining binding of 88% (cell-free assay; competition with immobilised ligand; 5 µM).
For Cn1nc(C(=O)NCc2ccc(C(=O)O)cc2)cc1-c1ccc2[nH]ccc2c1, the remaining binding was 78% (cell-free assay; competition with immobilised ligand; 0.1 µM).
The remaining binding of CN(C)c1ncc(F)c(-c2cnn3ncccc23)n1 is reported as 100% (binding; 1 µM).
CNCc1ccccc1-c1csc([C@H](C)Nc2nc(C)nc3cc(OC)c(OC)cc23)c1 has a remaining binding of 93% (cell-free assay; competition with immobilised ligand; 1 µM).
COc1cnc(Nc2cccc(S(N)(=O)=O)c2)nc1N1CCN(c2ccccc2)C(=O)C1 gave a remaining binding of 100% (binding; competition with immobilised ligand; 1 µM).
With O=C(c1ccc(Nc2nccc(-c3cc4ccccc4s3)n2)cc1)N1CCC(N2CCCC2)CC1 the remaining binding was 33% (binding; competition with immobilised ligand; 1 µM).
For CN(C)c1nccc(-c2cnc3ncccn23)n1, the remaining binding was 69% (binding; 1 µM).
With Cc1cnc(Nc2ccc(C(=O)N3CCC(N4CCCC4)CC3)cc2)nc1-c1cc2ccccc2s1 the remaining binding was 2.8% (binding; competition with immobilised ligand; 1 µM).
With COc1ncc2cc3ccccc3nc2c1C#N the remaining binding was 100% (cell-free assay; competition with immobilised ligand; 5 µM).
CCN1CCN(Cc2ccc(C(=O)Nc3ccc(C)c(Oc4ccc5c(c4)CC(=O)N5)c3)cc2C(F)(F)F)CC1 has a remaining binding of 100% (binding; competition with immobilised ligand; 1 µM).
The remaining binding of O=C1NC(c2ccccn2)Sc2ccccc21 (stereo not shown) is reported as 90% (cell-free assay; competition with immobilised ligand; 1 µM).
The remaining binding of CC1CCCN1c1nccc(-c2cnn3ncccc23)n1 (stereo not shown) is reported as 97% (binding; 1 µM).
With Nc1ncc2c(n1)-c1c([nH]c3ccc(C#CC4CC4)cc13)CCCC2 the remaining binding was 80% (binding; competition with immobilised ligand; 1 µM).
For NS(=O)(=O)c1cc(NC(=O)C2(c3ccccc3Cl)CC2)ccc1Oc1cccc(Cl)c1, the remaining binding was 100% (cell-free assay; competition with immobilised ligand; 1 µM).
For C=CC(=O)N1CCC(C(=O)NCC(=O)N2CCN(c3nc(-c4cnc(N)nc4C(F)F)nc(N4CCOCC4)n3)CC2)CC1, the remaining binding was 69% (binding; competition with immobilised ligand; 1 µM).
With O=C(O)c1cc(-c2ccc(C3CCNCC3)cc2)c2ccc(-c3ccc(C(F)(F)F)cc3)cc2c1 the remaining binding was 79% (cell-free assay; competition with immobilised ligand; 1 µM).
CN(CCCC(F)(F)F)c1nccc(-c2cnn3ncccc23)n1 has a remaining binding of 96% (binding; 1 µM).
With CCC(=N\O)/C(C)=C/c1ccc(F)cc1 the remaining binding was 79% (cell-free assay; competition with immobilised ligand; 1 µM).
The remaining binding of N[C@H]1CCN(c2nccc(-c3cnn4ncccc34)n2)C1 is reported as 91% (binding; 1 µM).
O=C(NCCCN1CCOCC1)c1ccc(Nc2nccc(-c3cc4ccccc4s3)n2)cc1 has a remaining binding of 43% (binding; competition with immobilised ligand; 1 µM).
